Key:
Plasma = assay: Inhibition of ADP-induced platelet aggregation in rabbit plasma at 200 uM; assay type: functional, Oryctolagus cuniculus; parameters: scale not given: the % may be the effect or the level left
Procedure, shortened: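 Rabbit blood anticoagulated with 3.8% trisodium citrate, with ADP as inducer; blank and ADP-control cuvettes included. Platelet-rich plasma was taken from the supernatant after 270 g/5 min. Platelet-poor plasma came from re-spinning at 1000 g/10 min. Aggregation was read on an aggregometer and reported as mean platelet aggregation rate (A%), n = 6.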

ECV-304 = assay: Protection of hydrogen peroxide-induced damage in ECV304 cells; assay type: functional, cell-based; conditions: Homo sapiens

SMILES | Activity (Plasma) [%] | EC50 (ECV-304) [µM]
Cc1nc(C)c(CN2CCN(Cc3cccc(C#N)c3)CC2)nc1C | 14.19 | 1110
Cc1nc(C)c(CN2CCNCC2)nc1C | 11.36 | 481
Cc1nc(C)c(CN2CCN(Cc3cccc(Cl)c3)CC2)nc1C | 10.56 | 503
Cc1nc(C)c(CN2CCN(Cc3nc(C)c(C)nc3C)CC2)nc1C | 19.36 | 311
Cc1nc(C)c(CN2CCN(Cc3ccccc3Br)CC2)nc1C | 7.68 | 784
Cc1nc(C)c(CN2CCN(Cc3ccc(C(C)(C)C)cc3)CC2)nc1C | 15.32 | 431
Cc1nc(C)c(CN2CCN(Cc3ccccc3C#N)CC2)nc1C | 12.16 | 637
Cc1nc(C)c(C)nc1C [LIGUSTRAZINE] | 7.86 | 452
Cc1nc(C)c(CN2CCN(Cc3ccc(C#N)cc3)CC2)nc1C | 11.37 | 417
CCc1ccc(CN2CCN(Cc3nc(C)c(C)nc3C)CC2)cc1 | 13.56 | 375
Cc1nc(C)c(CN2CCN(C(c3ccccc3)c3ccccc3)CC2)nc1C | 9.88 | 218
Cc1nc(C)c(CN2CCN(Cc3ccc(Br)cc3)CC2)nc1C | 13.26 | 845
Cc1nc(C)c(CN2CCN(Cc3ccccc3Cl)CC2)nc1C | 9.67 | 405
Cc1nc(C)c(CN2CCN(C/C=C/c3ccccc3)CC2)nc1C | 8.36 | 428
Cc1nc(C)c(CN2CCN(Cc3ccc([N+](=O)[O-])cc3)CC2)nc1C | 14.22 | 299
Cc1nc(C)c(CN2CCN(C(c3ccc(F)cc3)c3ccc(F)cc3)CC2)nc1C | 6.32 | 223
Cc1nc(C)c(CN2CCN(Cc3ccc(Cl)cc3Cl)CC2)nc1C | 5.7 | 424
Cc1nc(C)c(CN2CCN(C(c3ccccc3)c3ccc(Cl)cc3)CC2)nc1C (stereo unspecified) | 5.19 | 253
Cc1nc(C)c(CN2CCN(CCc3ccccc3)CC2)nc1C | 9.77 | 542
Cc1nc(C)c(CN2CCN(c3ccccc3)CC2)nc1C | 21.43 | 665
Cc1nc(C)c(CN2CCN(Cc3ccc(Cl)cc3)CC2)nc1C | 12.31 | 339
Cc1nc(C)c(CN2CCN(Cc3ccccc3)CC2)nc1C | 9.06 | 246
Cc1ccc(CN2CCN(Cc3nc(C)c(C)nc3C)CC2)cc1 | 17.69 | 328
